Source: PubChem
This is a sample that favours compounds with a hit; in the whole collection about 4.6% have one here.
TAAR1 ag – human TAAR1 agonism. 0.99% of 360,000 active. activation, % at 3 µM. Q96RJ0. CHO RD-HGA16 TAAR1, Fluo-8 calcium fluorescence; vehicle wells 0%, saturating PEA agonist 100%. AID 624467;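 active = activation above the mean activation of all test compounds in the run plus 3 SD, cut at about 38% in these data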
Target sequence (Q96RJ0 whole entry, looked up): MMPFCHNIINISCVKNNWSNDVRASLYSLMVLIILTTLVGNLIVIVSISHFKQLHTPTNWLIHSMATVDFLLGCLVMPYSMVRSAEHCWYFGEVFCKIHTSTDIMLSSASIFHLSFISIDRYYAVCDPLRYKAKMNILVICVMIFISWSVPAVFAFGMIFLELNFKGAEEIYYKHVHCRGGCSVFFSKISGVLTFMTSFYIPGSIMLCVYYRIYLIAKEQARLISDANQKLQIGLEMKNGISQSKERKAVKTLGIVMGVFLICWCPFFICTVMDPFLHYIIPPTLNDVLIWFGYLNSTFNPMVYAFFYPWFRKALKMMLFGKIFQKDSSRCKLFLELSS
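System: CHO-derived RD-HGA16 cells with stable Gα16 and human TAAR1 / Times: 17-24 h plating, Fluo-8 75 min 37 °C, 30 min RT / Technique: calcium-sensitive Fluo-8 signal, excitation 470-495, emission 515-575 nm / Measure: % activation relative to PEA EC100 response / Benchmarks: DMSO and PEA EC100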
TAAR1 antag – human TAAR1 antagonism; CHO RD-HGA16 TAAR1, Fluo-8 calcium fluorescence, antagonist; inhibition, % at 3 µM; 1.5% of 360,000 active;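 active = inhibition above a per-plate cutoff, the mean inhibition of test compounds on that plate plus 3 SD, cut at about 49% in these data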;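 also: 0% = DMSO plus EC80 beta-PEA response and 100% = DMSO alone without agonist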
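Test system: CHO RD-HGA16 cells bearing hTAAR1 | Reagent: β-PEA, EC80 | Compound dosing: 3 µM, single point | Schedule: Dye loading 75 min at 37 °C, then 30 min room temperature | Signal: Calcium fluorescence with Fluo-8 | Evaluation: Percent inhibition of PEA-evoked calcium signal, max/basal emission ratio | Control set: DMSO-only wells and EC80 β-PEA-stimulated wells | Repeats: Singlicate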
OX1R antag-1 – blocks the human orexin 1 receptor. O43613. OX1R-expressing cells, FRET antagonist read-out. inhibition, % at 6.6 µM. 1.8% of 330,000 active. AID 485270; in the data active = inhibition mostly above about 38%, no sharp cut-off; inactive = mostly below about 40%;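 also: 0% = agonist challenge alone and 100% = reference antagonist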
OX1R antag-2 – human HCRTR1 antagonism. O43613. CHO/OX1R cells, Fluo-8 calcium fluorescence, orexin A. inhibition, % at 5 µM. 0.43% of 330,000 active;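 active = inhibition above its plate's threshold, mean inhibition of all tested compounds on the plate plus 3 SD, cut at about 37% in these data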;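 also: 0% = orexin A challenge wells and 100% = SB-334867-A antagonist wells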
CHO parental Ca – signal in parental CHO cells, OX1R antagonist counter-screen; parental CHO-K1, ATP-induced calcium, Fluo-8 fluorescence; inhibition, % at 5.6 µM; 0.63% of 330,000 active;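 active = inhibition above that plate's mean sample inhibition plus 3 SD, cut at about 26% in these data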;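 also: 0% = ATP-challenged DMSO wells and 100% = DMSO wells without ATP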
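Assay system: parental CHO cells; Read-out basis: percent inhibition of ATP-evoked calcium rise, normalized to controls; Benchmarks: ATP and no-ATP DMSO wells; Compound dosing: single nominal dose of 5.6 µM per compound; Signal: Fluo-8 calcium dye fluorescence; Also added: ATP as calcium-mobilizing challenge; Repeats: singlicate.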
GPR7 antag – blocks human GPR7 receptor signaling; P48145; AID 1861; GPR7-expressing cells, fluorescence antagonist assay; 1.1% of 290,000 active; inhibition, % at 4.4 µM; in the data active = inhibition above about 16%, passing the limit was not always enough;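 also: cells stimulated with the agonist NPW; 0% = agonist with vehicle and 100% = vehicle without agonist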
Active calls of the source: *; x = not tested or not shown.

SMILES	TAAR1 ag	TAAR1 antag	OX1R antag-1	OX1R antag-2	CHO parental Ca	GPR7 antag
Cn1nc(C(C)(C)C)cc1C(=O)NCc1ccc(N2CCCC2=O)cc1	4	7	30	19	37*	0
O=C(O)c1cccc2c1C(=O)c1ccc(-c3ccc(F)cc3OCc3ccccc3)cc1S2(=O)=O	x	x	0	-17	-15	x
Cc1ccccc1NC(=O)Cn1nc(-c2ccc(Cl)s2)ccc1=O	2	-27	8	8	-5	5
O=C(NCc1ccco1)C(c1ccccc1)N(C(=O)Cc1cccs1)c1ccccc1F (stereo not given)	10	58*	38	-24	-15	2
c1csc(-c2nc3c4ccccc4c4ccccc4c3[nH]2)c1	6	20	63*	-8	0	3
CCc1ccc(N/C(=N/c2nc(C)cc(C)n2)NC(C)=O)cc1	-4	-11	3	-8	-20	-21
Cc1cc(Br)c2nc(-c3cccc(Br)c3)c(Cc3cccc(Cl)c3)n2c1	-1	-4	x	x	x	x
Cc1nn(Cc2ccccc2)c(C)c1NC(=O)c1ccc([N+](=O)[O-])cc1[N+](=O)[O-]	3	7	45*	-13	-3	3
CC(C)C[C@H]1CN(CCCC[C@@H]2CNC(=O)C(=O)N2CC2CCCCC2)C(=O)C(=O)N1Cc1ccccc1	1	-22	x	x	x	x
O=C(c1cc(-c2ccccn2)nc2ccccc12)N1CCN(c2ncccn2)CC1	4	17	18	-9	-6	1
CCCCN(CCCC)CC(O)COc1ccccc1C(=O)Nc1ccccc1 (stereo not given)	0	-21	22	-24	-15	20*
COc1c(OC(C)=O)c(=O)n2c3ccccc3c3ccnc1c32	1	1	52*	-14	-12	x
O=S(=O)(c1ccccc1)N1CCCc2nc(-c3ccc(Br)cc3)ccc21	0	29	x	x	x	x
C1=C(CCNc2ncnc3c2[nH]c2ccccc23)CCCC1	16	41	46	16	69*	41*
CCc1nnc(N/N=C/c2c(F)cccc2Cl)n1N	0	-14	71*	-5	-6	-16
CC(C)C(c1nnnn1Cc1ccco1)N1CCN(c2nc3ccccc3s2)CC1 (stereo not given)	16	55*	11	-9	3	-3
CCc1ccc(NC(=O)c2cc3c(C)nc4ccccc4c3o2)cc1	3	-5	60*	-20	-33	-16
O=C(COc1ccccc1Cc1ccccc1)NCCCN1CCOCC1	1	-9	8	-26	-9	-9
Clc1ccc(C(Cn2ccnc2)OCc2c(Cl)cccc2Cl)c(Cl)c1 (stereo not given)	11	51*	26	19	60*	x
CC(Oc1ccccc1)C(=O)N1CCN=C1SCc1ccccc1F (stereo not given)	6	3	28	-22	40*	11
CCN1CCN(CCOc2ccc(Cl)cc2)CC1	12	-5	0	-16	-2	-5
CCN1CCN(CC(=O)Nc2ccccc2)C(=O)C1=O	0	-10	14	-19	-10	15*
COC(=O)C1=C(C)N(Cc2ccccc2C(F)(F)F)C(=NCc2ccc(C(F)(F)F)cc2)NC1c1cccc(F)c1 (stereo not given)	9	-24	x	x	x	x
Cc1cc(N2CCN(C(c3ccnc4ccccc34)c3nnnn3-c3c(C)cccc3C)CC2)c2ccccc2n1 (stereo not given)	-1	12	x	x	x	x
CCCC1=NN(C(=O)C(=O)Nc2ccc(Br)cc2)C(O)(C(F)(F)F)C1 (stereo not given)	8	10	50*	-12	-3	-9
COC(=O)c1sc(N2CCN(c3ccc(Cl)cc3)CC2)nc1N	5	21	21	19	44*	15
CC(=O)Nc1cccc(C(=O)/C=C/c2ccc(/C=C/C(=O)c3cccc(NC(C)=O)c3)cc2)c1	8	29	17	-38	-24	-6
CCOc1ncccc1C(=O)Nc1cc2c(cc1Br)OCCO2	7	-21	40*	22	-30	x
COc1cccc2nc3cc(C)c(C)cc3nc12	6	-16	68*	-19	-12	-7
